Test results from ChEMBL document CHEMBL5724801, “EUbOPEN Chemogenomics Library - Multiplex” (2024).
Where “and” joins values, the source holds several entries; their conditions need not be identical. Equal entries are not always repeated.

System: HEK-293T
Test: Multiplex assay against HEK293T
Format: toxicity, cell-based
Conditions: human
How it was run: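 Hoechst33342, BioTracker Green Microtubule Cytoskeleton Dye, MitoTracker Red and Annexin V Alexa Fluor 680 were added to live cells at seeding, and imaging on a CQ1 microscope at 37°C and 5% CO2 followed compound addition. Gating by CellPathfinder machine learning separated cells into Hoechst high-intensity objects or normal cells, then normal cells into healthy, pyknosed or fragmented nuclei, then pyknosed cells into mitotic or apoptotic. Per cents of healthy-nucleus cells are reported for the tubulin, mitochondrial-mass and membrane-permeability phenotypes.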

[1] = 12 h, 1 µM, compound concentration 1 uM
[2] = 12 h, 10 µM, compound concentration 10 uM
[3] = 24 h, 1 µM, compound concentration 1 uM
[4] = 24 h, 10 µM, compound concentration 10 uM
[5] = 48 h, 1 µM, compound concentration 1 uM
[6] = 48 h, 10 µM, compound concentration 10 uM

CC(C)Oc1ccc(F)c(-c2cnc(N)c(C(=O)Nc3cnccc3N3CCC[C@@H](C(=O)O)C3)n2)c1 was tested, and the “Population Apoptotic (%)” value [1] was 7.53% and 11.02%, the “Population Fragmented Nuclei (%)” value [1] was 1.12% and 6.54% and the “Population Hoechst High Intensity Objects (%)” value [1] was 0.28% and 0%. For the same molecule, the “Population Membrane Permeable-Phenotype (%)” value [1] was 0% and 4%, the “Population Mitochondria Different-Phenotype (%)” value [1] was 34.13% and 12% and the “Population Mitotic Cells (%)” value [1] was 92.47% and 88.98%. The “Population Normal (%)” value [1] was 99.72% and 100%, the “Population Pyknosed Nuclei (%)” value [1] was 40.78% and 77.12% and the “Total Cell Count” value [1] was 359 and 153. The “Population Apoptotic (%)” value [2] was 24.14% and 33.33%, the “Population Fragmented Nuclei (%)” value [2] was 7.04% and 7.45% and the “Population Hoechst High Intensity Objects (%)” value [2] was 1.97% and 0%. The “Population Membrane Permeable-Phenotype (%)” value [2] was 4.08% and 0%, the “Population Mitochondria Different-Phenotype (%)” value [2] was 31.63% and 17.39% and the “Population Mitotic Cells (%)” value [2] was 75.86% and 66.67%. The “Population Normal (%)” value [2] was 98.03% and 100%, the “Population Pyknosed Nuclei (%)” value [2] was 43.72% and 78.26% and the “Population Tubulin-Different-Phenotype (%)” value [2] was 70.41% and 47.83%. For the same molecule, the “Total Cell Count” value [2] was 203 and 161, the “Population Apoptotic (%)” value [3] was 17% and 27.27% and the “Population Fragmented Nuclei (%)” value [3] was 0.79% and 9.15%. For the same molecule, the “Population Hoechst High Intensity Objects (%)” value [3] was 0%, the “Population Membrane Permeable-Phenotype (%)” value [3] was 1.73% and 0% and the “Population Mitochondria Different-Phenotype (%)” value [3] was 12.59% and 10%. For the same molecule, the “Population Mitotic Cells (%)” value [3] was 83% and 72.73%, the “Population Normal (%)” value [3] was 100% and the “Population Tubulin-Different-Phenotype (%)” value [3] was 24.69% and 10%. For the same molecule, the “Population Apoptotic (%)” value [4] was 20.45% and 46.61%, the “Population Fragmented Nuclei (%)” value [4] was 3.49% and 7.1% and the “Population Healthy Nuclei (%)” value [4] was 62.4% and 28.42%. For the same molecule, the “Population Hoechst High Intensity Objects (%)” value [4] was 0.77% and 0%, the “Population Membrane Permeable-Phenotype (%)” value [4] was 1.86% and 0% and the “Population Mitochondria Different-Phenotype (%)” value [4] was 33.54% and 11.54%. For the same molecule, the “Population Mitotic Cells (%)” value [4] was 79.55% and 53.39%, the “Population Normal (%)” value [4] was 99.23% and 100% and the “Population Pyknosed Nuclei (%)” value [4] was 34.11% and 64.48%. The “Total Cell Count” value [4] was 260 and 183, the “Population Apoptotic (%)” value [5] was 8.84% and 23.26% and the “Population Fragmented Nuclei (%)” value [5] was 3.08% and 2.66%. For the same molecule, the “Population Healthy Nuclei (%)” value [5] was 77.03% and 51.6%, the “Population Hoechst High Intensity Objects (%)” value [5] was 0.22% and 0% and the “Population Membrane Permeable-Phenotype (%)” value [5] was 3.42% and 2.06%. For the same molecule, the “Population Mitochondria Different-Phenotype (%)” value [5] was 29.39% and 26.8%, the “Population Mitotic Cells (%)” value [5] was 91.16% and 76.74% and the “Population Normal (%)” value [5] was 99.78% and 100%. For the same molecule, the “Population Pyknosed Nuclei (%)” value [5] was 19.89% and 45.74%, the “Population Apoptotic (%)” value [6] was 31.37% and 50.7% and the “Population Fragmented Nuclei (%)” value [6] was 10.59% and 8.51%. For the same molecule, the “Population Healthy Nuclei (%)” value [6] was 74.41% and 53.72%, the “Population Hoechst High Intensity Objects (%)” value [6] was 0.29% and 0.53% and the “Population Membrane Permeable-Phenotype (%)” value [6] was 7.11% and 0.99%. The “Population Mitochondria Different-Phenotype (%)” value [6] was 69.96% and 27.72%, the “Population Mitotic Cells (%)” value [6] was 68.63% and 49.3% and the “Population Normal (%)” value [6] was 99.71% and 99.47%. For the same molecule, the “Population Pyknosed Nuclei (%)” value [6] was 15% and 37.77%, the “Population Tubulin-Different-Phenotype (%)” value [6] was 27.67% and 73.27% and the “Total Cell Count” value [6] was 341 and 189.
